Experimental findings from ChEMBL document CHEMBL1139184, “Identification of a series of tetrahydroisoquinoline derivatives as potential therapeutic agents for breast cancer” (2007) are described below.

For experiment [1], the system named is MCF7. The experiment in a line: Enhancement of growth of estrogen receptor positive MCF7 cells at 5 uM after 48 hrs by MTT assay relative to DMSO. The class given is functional, cell-based. The settings on record: Homo sapiens. In a few lines: (§1)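 Cells were seeded, left to attach for 24 h, then switched to phenol red-free DMEM with 5% charcoal-stripped FBS. After a further 24 h, compound was added at 5 µM in DMSO (final DMSO ≤0.1%) and incubated 48 h. Viability was read as absorbance at 570 nm by MTT-type kit and expressed relative to DMSO, mean of three determinations.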
For orientation: Tetrazolium assays rely on reduction of a dye to a coloured formazan, in cell work by metabolically active cells.

The target of experiment [2] is T1, Estrogen receptor (Homo sapiens) (UniProt P03372).
T1 sequence (whole entry): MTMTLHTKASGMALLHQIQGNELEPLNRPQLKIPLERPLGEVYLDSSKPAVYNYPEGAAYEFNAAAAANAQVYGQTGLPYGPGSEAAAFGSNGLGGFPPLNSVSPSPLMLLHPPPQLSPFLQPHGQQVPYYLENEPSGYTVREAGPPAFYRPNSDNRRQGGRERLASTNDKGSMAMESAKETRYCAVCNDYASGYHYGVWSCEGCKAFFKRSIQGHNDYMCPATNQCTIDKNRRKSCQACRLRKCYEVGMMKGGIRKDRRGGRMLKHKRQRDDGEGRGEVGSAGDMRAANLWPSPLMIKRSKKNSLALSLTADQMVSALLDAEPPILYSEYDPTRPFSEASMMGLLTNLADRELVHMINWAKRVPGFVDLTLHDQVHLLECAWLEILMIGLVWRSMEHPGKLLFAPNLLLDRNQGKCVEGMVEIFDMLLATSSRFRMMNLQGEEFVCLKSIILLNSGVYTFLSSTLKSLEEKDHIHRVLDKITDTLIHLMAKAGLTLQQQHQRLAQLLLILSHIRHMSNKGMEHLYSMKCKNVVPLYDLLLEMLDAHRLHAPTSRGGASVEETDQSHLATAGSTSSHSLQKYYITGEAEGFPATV
The experiment in a line: Displacement of ES2 ligand from human recombinant ERalpha relative to tamoxifen. Summed up:
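Fluorescence polarization competition assay. Recombinant hERa (7 nM) was preincubated with fluorescent estrogenic probe ES2 (1 nM) in screening buffer, then combined with serial DMSO dilutions of test molecule. After 1 h at room temperature, polarization was read (ex 495 nm, em 535 nm).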

Experiment [3] addresses T2, Progesterone receptor (Homo sapiens) (UniProt P06401).
T2 sequence (whole entry): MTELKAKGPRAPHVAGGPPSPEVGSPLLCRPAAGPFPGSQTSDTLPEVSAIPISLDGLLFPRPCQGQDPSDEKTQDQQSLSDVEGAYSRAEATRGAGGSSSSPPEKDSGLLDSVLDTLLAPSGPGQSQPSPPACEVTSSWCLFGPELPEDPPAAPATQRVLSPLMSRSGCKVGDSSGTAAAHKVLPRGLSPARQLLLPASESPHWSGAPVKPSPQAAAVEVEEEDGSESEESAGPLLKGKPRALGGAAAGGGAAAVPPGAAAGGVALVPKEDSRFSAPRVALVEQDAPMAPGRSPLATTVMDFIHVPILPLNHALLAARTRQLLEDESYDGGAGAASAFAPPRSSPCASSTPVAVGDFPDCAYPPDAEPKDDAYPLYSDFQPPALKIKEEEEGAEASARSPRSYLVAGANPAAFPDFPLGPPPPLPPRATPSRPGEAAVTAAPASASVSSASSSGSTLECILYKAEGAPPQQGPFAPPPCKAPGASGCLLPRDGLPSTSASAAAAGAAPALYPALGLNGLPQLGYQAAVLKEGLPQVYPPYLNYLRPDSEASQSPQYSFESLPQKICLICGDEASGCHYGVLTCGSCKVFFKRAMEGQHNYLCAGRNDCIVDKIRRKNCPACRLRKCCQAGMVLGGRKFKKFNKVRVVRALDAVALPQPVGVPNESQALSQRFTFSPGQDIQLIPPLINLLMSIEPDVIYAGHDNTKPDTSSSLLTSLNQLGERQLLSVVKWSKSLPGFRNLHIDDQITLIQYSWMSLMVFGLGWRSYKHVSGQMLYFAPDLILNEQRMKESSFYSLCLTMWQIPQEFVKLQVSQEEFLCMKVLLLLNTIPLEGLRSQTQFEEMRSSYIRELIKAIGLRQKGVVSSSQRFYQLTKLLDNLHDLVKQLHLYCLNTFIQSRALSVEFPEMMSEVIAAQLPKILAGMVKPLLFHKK
The experiment in a line: Antagonist activity at human PR in T47D cells assessed as MMTV-driven transactivation at 5 uM by luciferase reporter assay relative to progesterone. The class given is functional, cell-based. Details: scale not given: the % may be the effect or the level left. In a few lines: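 T47D cells in phenol red-free RPMI + 10% charcoal-stripped FBS, 3 × 10⁵ cells/well in triplicate. After 24 h, transfected with pCMV-hPR, pMMTV-Luc reporter and pCMV-β normaliser. Treated for 24 h in the presence of 1 nM progesterone. MMTV-driven luciferase measured on lysate and normalised to β-galactosidase luminescence.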

Experiment [4] concerns MDA-MB-231. The experiment in a line: Cell viability of estrogen receptor negative MDA-MB-231 cells at 5 uM after 48 hrs by MTT assay relative to DMSO. The class given is functional. In a few lines:
as §1

Experiment [5] concerns MCF7. The experiment in a line: Cell viability of estrogen receptor positive MCF7 cells at 5 uM after 48 hrs by MTT assay relative to DMSO. The experiment is classed as functional, Homo sapiens. Summed up: as §1
Experiment [6] concerns the target T1, Estrogen receptor (Homo sapiens). The experiment in a line: Agonist activity at human ERalpha in T47D cells assessed as enhancement of AP1-driven transactivation at 5 uM by luciferase reporter assay relative to DMSO. The class given is functional, cell-based. Summed up:
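T47D cells grown in RPMI 1640 + 10% FBS, plated in triplicate at 3 × 10⁵ cells/well in phenol red-free RPMI + 10% charcoal-stripped FBS. After 24 h, transfected with pCMV-hERa, AP1-Luc reporter and pCMV-β (β-gal normalisation). Compound at 5 µM or DMSO for 24 h. Luciferase read and normalised to β-gal. Result expressed as RLA of compound/RLA of DMSO.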
(In general: A reporter such as luciferase makes a cellular process visible.)

Experiment [7] shares this target. The experiment in a line: Agonist activity at human recombinant ERalpha expressed in MCF7 cells assessed as ERE-driven transactivation at 2.5 uM by luciferase reporter assay relative to DMSO. The experiment is classed as functional, cell-based. Summed up:
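MCF-7 cells in phenol red-free DMEM with 10% charcoal-stripped FBS, plated in triplicate, transfected 24 h later with pCMV-hERa, 3x-ERE-TATA-Luc and pCMV-b. Test compound (2.5 µM) or DMSO added after transfection; lysed after 24 h. Luciferase normalized to b-galactosidase; reported as ratio of compound RLA to DMSO RLA, mean of three determinations.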

Active and inactive are the calls of the source. The rule behind the calls is not given here.

On to `CCCCNC(=O)CCCCCCCCCCOC[C@@H]1Cc2ccccc2CN1C(=O)c1ccc(OC)cc1`, for which the result in experiment [1] was inactive. Further, the relative binding affinity (RBA) in experiment [2] stood at 0.14.

For the compound `C[C@]12CC[C@@H]3c4ccc(O)cc4C[C@@H](CCCCCCCCC[S+]([O-])CCCC(F)(F)C(F)(F)F)[C@H]3[C@@H]1CC[C@@H]2O` (stereo not given in full), in experiment [3], the Activity was determined as 48%.

With `CCCCNC(=O)CCCCCCCCCCOC[C@@H]1Cc2ccccc2CN1C(=O)c1ccccc1F`, the result in experiment [1] was inactive. Besides, the relative binding affinity (RBA) in experiment [2] was found to be 0.225.

For the compound `CCCCNC(=O)CCCCCCCCCCOC[C@@H]1Cc2ccccc2CN1C(=O)c1cccc(O)c1`, the outcome in experiment [4] (Homo sapiens) and in experiment [1] was inactive. In experiment [5], this compound showed an Activity of 0.48. Besides, the relative binding affinity (RBA) in experiment [2] is 5.

For the compound `CCCCNC(=O)CCCCCCCCCCOC[C@@H]1Cc2ccccc2CN1C(=O)c1cccc(OC)c1`, the result in experiment [1] was inactive. Besides, the relative binding affinity (RBA) in experiment [2] is 0.192.

Consider `CCCCNC(=O)CCCCCCCCCCOC[C@@H]1Cc2ccccc2CN1C(=O)c1cccc(Cl)c1`, for which the Activity in experiment [3] is 54%. For the same compound, the result in experiment [6] was Active. The result in experiment [1] was inactive. In experiment [2], the relative binding affinity (RBA) was 0.156.

As to `CCCCNC(=O)CCCCCCCCCCOC[C@@H]1Cc2ccccc2CN1C(=O)c1ccc(F)cc1`, in experiment [1], the outcome was inactive. For the same compound, the relative binding affinity (RBA) in experiment [2] turned out to be 0.264.

Take `CCCCCCCCNC(=O)CCCCCCCCCCOC[C@@H]1Cc2ccccc2CN1C(=O)c1cccc(F)c1`: the outcome in experiment [1] was inactive. Further, in experiment [2], the relative binding affinity (RBA) was 0.177.

Regarding `CCCCNC(=O)CCCCCCCCCCOC[C@@H]1Cc2ccccc2CN1C(=O)c1cccc(C)c1`, the outcome in experiment [7] was Active. In addition, the result in experiment [1] was inactive. In addition, the relative binding affinity (RBA) in experiment [2] came out at 0.156.

As for `CC/C(=C(\c1ccccc1)c1ccc(OCCN(C)C)cc1)c1ccccc1` [TAMOXIFEN], the Activity in experiment [4] worked out at 0.65; in experiment [5] it was 0.43. In addition, the outcome in experiment [1] was inactive.

For `CCCCNC(=O)CCCCCCCCCCOC[C@@H]1Cc2ccccc2CN1C(=O)c1cccc(F)c1`, the outcome in experiment [1] was inactive. Also, the relative binding affinity (RBA) in experiment [2] was determined as 0.287.

On to `CCCCNC(=O)CCCCCCCCCCOC[C@@H]1Cc2ccccc2CN1C(=O)c1ccc(O)cc1`, for which, in experiment [1], the outcome was inactive. Besides, the relative binding affinity (RBA) in experiment [2] is 1.79.

In the case of `CCCCNC(=O)CCCCCCCCCCOC[C@@H]1Cc2ccccc2CN1C(=O)c1ccc(C)cc1`, in experiment [7], the result was Active. Besides, the outcome in experiment [1] was inactive. The relative binding affinity (RBA) in experiment [2] is 0.132.

On to `CCCCNC(=O)CCCCCCCCCCOC[C@@H]1Cc2ccccc2CN1C(=O)Cc1cccc(F)c1`, for which, in experiment [7], the result was Active. Also, in experiment [1], the result was inactive. In experiment [2], the relative binding affinity (RBA) is 0.267.
